Assay results as given in ChEMBL document CHEMBL1208677, “Synthesis and antitumor activity of liquiritigenin thiosemicarbazone derivatives” (Eur J Med Chem, 2010).

Assays:
SGC-7901 (human) = assay: Cytotoxicity against human SGC7901 cells after 72 hrs by MTT assay; conditions: SGC-7901, 72 h
HCT-116 = assay: Cytotoxicity against human HCT116 cells after 72 hrs by MTT assay; assay type: functional, cell-based; conditions: HCT-116, 72 h
Procedure, shortened: (§1)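 Cells in RPMI-1640 were exposed to compound for 72 h, then given MTT and incubated a further 4 h at 37 °C. Formazan was dissolved in DMSO and absorbance read at 570 and 630 nm. Triplicate wells per point across three independent experiments. IC50 (50% inhibition of viability) was taken from concentration-response curves by linear regression, as the mean of three determinations.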

DU-145 (human) = assay: Cytotoxicity against human DU145 cells after 72 hrs by MTT assay; conditions: DU-145, 72 h
HeLa = assay: Cytotoxicity against human HeLa cells after 72 hrs by MTT assay; assay type: functional, cell-based
Procedure, shortened: as §1

K562 = assay: Cytotoxicity against human K562 cells after 72 hrs by MTT assay; assay type: functional, cell-based; conditions: K562, 72 h
Procedure, shortened: as §1

Compound | IC50 (SGC-7901 (human)) | IC50 (HCT-116) | IC50 (DU-145 (human)) | IC50 (HeLa) | IC50 (K562)
O=c1[nH]cc(F)c(=O)[nH]1 [FLUOROURACIL] | 2.19 µM | 1.93 µM | 2.95 µM | 9.7 µM | 45.4 µM
CC(C)(C)NC(=S)N/N=C1\CC(c2ccc(O)cc2)Oc2cc(O)ccc21 (stereo not given) | 42.9 µM | 25.9 µM | 31 µM | 50 µM | 8.9 µM
CN1CCN(C(=S)N/N=C2\CC(c3ccc(O)cc3)Oc3cc(O)ccc32)CC1 (stereo not given) | 98.8 µM | 60.4 µM | 10.1 µM | 65.8 µM | 23.1 µM
CCCN(CCC)C(=S)N/N=C1\CC(c2ccc(O)cc2)Oc2cc(O)ccc21 (stereo not given) | 62.1 µM | 41.9 µM | 32.2 µM | 75.3 µM | 12.4 µM
Oc1ccc(C2C/C(=N\NC(=S)N3CCCC3)c3ccc(O)cc3O2)cc1 (stereo not given) | 51.7 µM | 52.3 µM | 37 µM | 65.2 µM | 17.3 µM
Oc1ccc(C2C/C(=N\NC(=S)N3CCCCC3)c3ccc(O)cc3O2)cc1 (stereo not given) | 55.3 µM | 50.9 µM | 40 µM | 74.4 µM | 13.7 µM
CCCNC(=S)N/N=C1\CC(c2ccc(O)cc2)Oc2cc(O)ccc21 (stereo not given) | 74.7 µM | 54 µM | 31.2 µM | 40.2 µM | 31 µM
O=C1C[C@@H](c2ccc(O)cc2)Oc2cc(O)ccc21 [LIQUIRTIGENIN] | > 100 µM | 37.2 µM | 92.4 µM | > 100 µM | > 100 µM
Oc1ccc(C2C/C(=N\NC(=S)N3CCNCC3)c3ccc(O)cc3O2)cc1 (stereo not given) | > 100 µM | 79.4 µM | 22.5 µM | > 100 µM | 26.2 µM
Oc1ccc(C2C/C(=N\NC(=S)N3CCOCC3)c3ccc(O)cc3O2)cc1 (stereo not given) | 84.5 µM | 63.5 µM | 52.2 µM | 76.3 µM | 29.4 µM
CCCCNC(=S)N/N=C1\CC(c2ccc(O)cc2)Oc2cc(O)ccc21 (stereo not given) | 57.7 µM | 49.3 µM | 50.8 µM | > 100 µM | 17 µM
CC(C)NC(=S)N/N=C1\CC(c2ccc(O)cc2)Oc2cc(O)ccc21 (stereo not given) | 60.4 µM | 38.2 µM | 35.2 µM | 68.1 µM | 21.3 µM
